Results reported in ChEMBL document CHEMBL5316304, “Collaborative Virtual Screening Identifies a 2-Aryl-4-aminoquinazoline Series with Efficacy in an In Vivo Model of Trypanosoma cruzi Infection” (J Med Chem, 2023).
Values after ≈ are worked out from the molar mass of the structure shown.

Columns and labels:
[1] = Kinetic solubility of compound in aqueous buffer at pH 6.8 incubated for 16 to 24 hrs by HPLC analysis; assay type: physicochemical; conditions: time 16-24 hrs, read-out: Kinetic_solubility
[2] = AUC (0 to last) in Balb/C mouse at 50 mg/kg, po or 1 mg/kg, iv by LC/MS/MS analysis; assay type: ADME, organism-based; design: dose 50 mg/kg, route po; conditions: in vivo
In short: (§1)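 Female Balb/c mice received a single i.v. dose of 1 mg/kg and a single oral dose of 50 mg/kg. PK parameters came from blood concentration–time profiles. Brain-to-plasma ratio was taken at 0.5 h.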

[3] = Toxicity in Balb/C mouse assessed as drug tolerability at 50 mg/kg, po by LC/MS/MS analysis; assay type: organism-based; conditions: in vivo
[4] = Half life in Balb/C mouse at 1 mg/kg, iv by LC/MS/MS analysis; assay type: ADME, organism-based; conditions: in vivo; in short: as §1
[5] = tested on: Trypanosoma cruzi; experiment: Antitrypanosomal activity against intracellular Trypanosoma cruzi infected in human U2OS cells assessed as parasite growth inhibition incubated for 72 hrs by confocal microscopy; assay type: functional, organism-based; conditions: Trypanosoma cruzi, U2OS, 72 h
[6] = Oral bioavailability in Balb/C mouse plasma at 50 mg/kg by LC/MS/MS analysis; assay type: ADME, organism-based; conditions: in vivo
[7] = Cmax in Balb/C mouse at 50 mg/kg, po or 1 mg/kg, iv by LC/MS/MS analysis; assay type: ADME, organism-based; design: dose 50 mg/kg, route po; conditions: in vivo; in short: as §1
[8] = Toxicity in Balb/C mouse assessed as adverse reactions at 50 mg/kg, po by LC/MS/MS analysis; assay type: organism-based; conditions: in vivo
[9] = Permeability of compound incubated for 3 hrs by PAMPA assay; assay type: ADME; conditions: read-out: permeability
[10] = Volume of distribution at steady state in Balb/C mouse plasma at 50 mg/kg, po or 1 mg/kg, iv by LC/MS/MS analysis; assay type: ADME, organism-based; conditions: in vivo; in short: as §1
[11] = Ratio of drug level in Balb/C mouse brain to plasma at 50 mg/kg, po or 1 mg/kg, iv measured after 0.5 hrs by LC/MS/MS analysis; assay type: ADME, organism-based; in short: as §1
[12] = Plasma protein binding in mouse at 2 uM incubated for 6 hrs by LC/MS/MS analysis; assay type: ADME
[13] = Selectivity index, ratio of IC50 for human U2OS cells to IC50 for intracellular Trypanosoma cruzi infected in human U2OS cells; assay type: toxicity, cell-based
In short: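 Host U2OS cell counts and intracellular parasite infection ratio were read from the same 72 h DRAQ5-stained confocal imaging assay. CC50 and EC50 came from 4-parameter logistic fits, and the selectivity index is their ratio.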

[14] = Toxicity in Balb/C mouse assessed as drug tolerability at 50 mg/kg, po bid measured after 5 days by LC/MS/MS analysis; assay type: organism-based; conditions: in vivo, 120 h, time 5 day
In short: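 Healthy female mice, one per group, were dosed orally twice daily for 5 days at 10, 50 or 100 mg/kg, with vehicle controls (0.5% HPMC/0.5% benzyl alcohol/0.4% Tween 80 in water). Readouts were mortality, clinical signs, body weight, food consumption and gross pathology.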

[15] = Cmax in Balb/C mouse at 12.5 mg/kg, po or 2 mg/kg, iv in presence of ABT by LC/MS/MS analysis; assay type: ADME, organism-based; design: dose 12.5 mg/kg, route po; conditions: in vivo
In short: (§2)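 Female Balb/c mice (n = 3 per route) dosed i.v. 2 mg/kg and p.o. 12.5 mg/kg. 1-Aminobenzotriazole, a CYP450 inhibitor, was given p.o. at 50 mg/kg 2 h before each dose. Parameters were derived from blood concentration–time profiles.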

[16] = Cmax in Balb/C mouse at 50 mg/kg, po or 0.1 mg/kg, iv by LC/MS/MS analysis; assay type: ADME, organism-based; design: dose 50 mg/kg, route po; conditions: in vivo
In short: (§3)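 Female Balb/c mice dosed i.v. 0.1 mg/kg as part of a five-compound cassette, and p.o. 50 mg/kg, without ABT. PK parameters came from concentration–time profiles. Brain-to-plasma ratio was taken at 1 h.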

[17] = Oral bioavailability in Balb/C mouse at 12.5 mg/kg in presence of ABT by LC/MS/MS analysis; assay type: ADME, organism-based; conditions: in vivo; in short: as §2
[18] = Ratio of drug level in Balb/C mouse brain to plasma at 50 mg/kg, po or 0.1 mg/kg, iv measured after 1 hr by LC/MS/MS analysis; assay type: ADME, organism-based; in short: as §3
[19] = Volume of distribution at steady state in Balb/C mouse plasma at 50 mg/kg, po or 0.1 mg/kg, iv by LC/MS/MS analysis; assay type: ADME, organism-based; conditions: in vivo; in short: as §3
[20] = tested on: Trypanosoma cruzi; experiment: Antitrypanosomal activity against acute-stage Trypanosoma cruzi CL Brener infected in BALB/c mouse assessed as reduction in parasite burden at 50 mg/kg, po bid administered for 5 days by bioluminescence imaging based analysis relative to control; assay type: functional; design: scale not given: the % may be the effect or the level left; conditions: time 5 day
[21] = Half life in Balb/C mouse plasma at 12.5 mg/kg, po in presence of ABT by LC/MS/MS analysis; assay type: ADME, organism-based; in short: as §2
[22] = Volume of distribution at steady state in Balb/C mouse plasma at 12.5 mg/kg, po or 2 mg/kg, iv in presence of ABT by LC/MS/MS analysis; assay type: ADME, organism-based; conditions: in vivo; in short: as §2
[23] = Toxicity in BALB/c mouse infected with acute Trypanosoma cruzi CL Brener assessed as adverse effects at 50 mg/kg, po bid; assay type: organism-based; conditions: in vivo
[24] = Toxicity in Balb/C mouse assessed as drug tolerability at 12.5 mg/kg, po by LC/MS/MS analysis; assay type: organism-based; conditions: in vivo
[25] = Half life in Balb/C mouse plasma at 2 mg/kg, iv in presence of ABT by LC/MS/MS analysis; assay type: ADME, organism-based; in short: as §2
[26] = AUC (0 to last) in Balb/C mouse at 50 mg/kg, po or 0.1 mg/kg, iv by LC/MS/MS analysis; assay type: ADME, organism-based; design: dose 50 mg/kg, route po; conditions: in vivo; in short: as §3
[27] = Intrinsic clearance in human liver microsomes at 1 uM incubated for 15 to 30 mins by LC/MS/MS analysis; assay type: ADME, Microsome; conditions: time 15-30 min
[28] = Half life in Balb/C mouse at 50 mg/kg, po by LC/MS/MS analysis; assay type: ADME, organism-based; conditions: in vivo; in short: as §1
[29] = Intrinsic clearance in mouse liver microsomes at 1 uM incubated for 15 to 30 mins by LC/MS/MS analysis; assay type: ADME, Microsome; conditions: time 15-30 min
[30] = AUC (0 to last) in Balb/C mouse at 12.5 mg/kg, po or 2 mg/kg, iv in presence of ABT by LC/MS/MS analysis; assay type: ADME, organism-based; design: dose 12.5 mg/kg, route po; conditions: in vivo; in short: as §2

CC(C)(Nc1nc(-c2ccccn2)nc2ccccc12)c1ccccn1
solubility kinetic [1]: 83 µg/mL (≈ 243 µM)
AUC(0-t) [2]: 59900 ng·h/mL
Activity [3]: Non-Toxic
half-life [4]: 1.13 h
IC50 [5]: 1000 nM
F [6]: > 100%
Cmax [7]: 6240 ng/mL
Activity [8]: Non-Toxic
Papp at 3 h [9]: 25.8 ×10⁻⁶ cm/s
Vdss [10]: 0.909 L/kg
BPR [11]: 1.6
PPB [12]: 94.2%
selectivity ratio ([13]; U2OS cells, read-out: Selectivity Index): 25
Activity [14]: Toxic

c1ccc(-c2nc(N3CCC(c4ccccn4)C3)c3ccccc3n2)nc1 (racemic)
solubility kinetic [1]: 83 µg/mL (≈ 235 µM)
Cmax [15]: 4243 ng/mL
Cmax [16]: 3360 ng/mL
Activity [3]: Non-Toxic
F [17]: 67%
BPR [18]: 1.66
Vdss [19]: 0.77 L/kg
IC50 [5]: 790 nM
F [6]: 50%
Activity [20]: 89.9%
half-life [21]: 3.3 h
Vdss [22]: 0.94 L/kg
Papp at 3 h [9]: 31.9 ×10⁻⁶ cm/s
Activity [23]: Non-Toxic
Activity [24]: Toxic
half-life [25]: 1 h
AUC(0-t) [26]: 9610 ng·h/mL
CLint [27]: 73 µL/min/mg
PPB [12]: 99.9%
half-life [28]: 7.2 h
intrinsic clearance (CLint) [29]: 258 µL/min/mg
Selectivity Index [13]: 9.1
AUC(0-t) [30]: 26900 ng·h/mL
Activity [14]: Non-Toxic
